Data published in article PMC7383886 (Diabetes, Obesity & Metabolism, 2020).

Tests used:
[1] = test system: patients with type 2 diabetes inadequately controlled on metformin; assay: Fasting plasma glucose; assay type: in vivo, human; conditions: mean (SD)
How it was run: (§1)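 Adults 18–<75 y with T2D on stable metformin (≥1500 mg/d or maximum tolerated dose) had HbA1c 53–86 mmol/mol and BMI <40. They received double-blind sc test compound or placebo (0.53 mL prefilled syringe): 4 mg weekly on days 1, 8, 15 and 22, 8 mg on day 29, then the assigned dose on days 57 and 85. Measured at baseline and week 17 in the full analysis set; change analysed by MMRM (LS means, 95.1% CIs).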

[2] = test system: patients with type 2 diabetes inadequately controlled on metformin; assay: Seven-point glucose profile; assay type: in vivo, human; conditions: full analysis set n = 52, mean (SD)
How it was run: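 Patients self-measured glucose with a provided glucometer for a seven-point profile: 90 min pre- and postprandial readings plus bedtime, recorded in a diary. Mean daily glucose was derived from this profile. Dosing was double-blind sc, with metformin continued: 4 mg weekly ×4, 8 mg on day 29, then the assigned monthly dose on days 57 and 85. Full analysis set; change to week 17 analysed by MMRM with 95.1% CIs.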

[3] = test system: patients with type 2 diabetes inadequately controlled on metformin; assay: Vital signs, LIBERATE 204; assay type: in vivo, human; conditions: any post-baseline time point from week 2 to week 17 or at follow-up (week 23)
[4] = test system: patients with type 2 diabetes inadequately controlled on metformin; assay: Neutralizing antibodies, cell-based cAMP-Glo assay; assay type: in vivo, human; conditions: any patient at any time
How it was run: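 Neutralizing activity of anti-drug antibodies in patient samples was tested in a cell-based assay. Antibody-mediated inhibition of intracellular cAMP was read by cAMP-Glo luminescence; the assay was validated at a central laboratory. Patients received double-blind sc test compound or placebo.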

[5] = test system: patients with T2D who were drug-naïve or on metformin; conditions: 4 mg once weekly; 12 weeks; EXCEED; cited from earlier work
[6] = test system: patients with type 2 diabetes inadequately controlled on metformin; assay: Anti-efpeglenatide antibodies, enzyme-linked immunosorbent assay; assay type: in vivo, human; conditions: log 2-expressed titre of at least 2
How it was run: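 Anti-drug antibodies in patient blood samples were detected by ELISA with an absorbance plate read-out, validated at a central laboratory. Treatment-emergent antibodies were evaluated in the safety set of patients on double-blind sc dosing with background metformin.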

[7] = test system: patients with type 2 diabetes inadequately controlled on metformin; assay: HbA1c, phase 2 trial LIBERATE 204; assay type: in vivo, human
How it was run: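 HbA1c was assessed at week 17, after 16 weeks of double-blind sc treatment on background metformin. Dosing was 4 mg weekly for 4 weeks, 8 mg on day 29, then the assigned dose every 28 days; placebo was matched. The proportion reaching HbA1c <53 mmol/mol (<7%) was compared with placebo by Fisher's exact test in the full analysis set.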

[8] = test system: patients with type 2 diabetes inadequately controlled on metformin; assay: Body weight, LIBERATE 204; assay type: in vivo, human; conditions: mean (SD)
How it was run: as §1

[9] = test system: patients with type 2 diabetes inadequately controlled on metformin; assay: Treatment-emergent adverse events and hypoglycaemia, LIBERATE 204; assay type: in vivo, human
How it was run: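 Safety set comprised all patients receiving any study drug, grouped by treatment actually received; analysed descriptively. TEAEs were adverse events starting or worsening on or after the first dose. Hypoglycaemia AEs required confirmed blood glucose <3.9 mmol/L (<70 mg/dL), coded by MedDRA 16.1. Injection-site reactions and symptomatic hypoglycaemic episodes came from patient diaries. Dosing was double-blind sc on background metformin.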

[10] = 8 mg once monthly sc, full analysis set n = 52
[11] = 12 mg once monthly sc, full analysis set n = 52
[12] = 16 mg once monthly sc, full analysis set n = 52
[13] = overall (8, 12 and 16 mg once monthly sc), full analysis set n = 156
[14] = 8 mg once monthly sc, safety set n = 52
[15] = 12 mg once monthly sc, safety set n = 52
[16] = 16 mg once monthly sc, safety set n = 53
[17] = overall (8, 12 and 16 mg once monthly sc), safety set n = 157

Substance: efpeglenatide
- FPG at Week 17 [1, 10]: 7.86 (2.28) mmol/L
- FPG at Week 17 [1, 11]: 8.09 (2.28) mmol/L
- FPG at Week 17 [1, 12]: 7.76 (1.93) mmol/L
- FPG at Week 17 [1, 13]: 7.90 (2.16) mmol/L
- Mean daily glucose at Week 17 ([2]; 8 mg once monthly sc): 8.76 (2.13) mmol/L
- Mean daily glucose at Week 17 ([2]; 12 mg once monthly sc): 8.89 (2.50) mmol/L
- Mean daily glucose at Week 17 ([2]; 16 mg once monthly sc): 8.49 (1.43) mmol/L
- Mean changes from baseline in heart rate, temperature, systolic blood pressure or diastolic blood pressure [3]: no meaningful mean changes
- Neutralizing antibodies [4]: no neutralizing antibodies were detected
- HbA1c reduction from baseline compared with once-daily liraglutide [5]: non‐inferior
- Antibody formation: Treatment-emergent (titre ≥2) [6, 14]: 5 (9.6) n (%)
- Antibody formation: Treatment-emergent (titre ≥2) [6, 15]: 6 (11.5) n (%)
- Antibody formation: Treatment-emergent (titre ≥2) [6, 16]: 4 (7.5) n (%)
- Patients with HbA1c <53 mmol/mol (7%) at Week 17 [7, 10]: 26 (50.0) n (%)
- Patients with HbA1c <53 mmol/mol (7%) at Week 17 [7, 11]: 26 (50.0) n (%)
- Patients with HbA1c <53 mmol/mol (7%) at Week 17 [7, 12]: 24 (46.2) n (%)
- Patients with HbA1c <53 mmol/mol (7%) at Week 17 [7, 13]: 76 (48.7) n (%)
- Body weight at Week 17 [8, 10]: 89.98 (18.12) kg
- Body weight at Week 17 [8, 11]: 91.87 (15.31) kg
- Body weight at Week 17 [8, 12]: 85.72 (15.58) kg
- Body weight at Week 17 [8, 13]: 89.26 (16.49) kg
- Any TEAE [9, 14]: 43 (82.7) n (%)
- Any TEAE leading to discontinuation [9, 14]: 6 (11.5) n (%)
- Injection-site reaction [9, 14]: 4 (7.7) n (%)
- SAEs: Any [9, 14]: 0 (0.0) n (%)
- SAEs: GI disorders [9, 14]: 0 (0.0) n (%)
- SAEs: Injury, poisoning and procedural complications [9, 14]: 0 (0.0) n (%)
- SAEs: Neoplasms: benign, malignant and unspecified [9, 14]: 0 (0.0) n (%)
- SAEs: Nervous system disorders [9, 14]: 0 (0.0) n (%)
- SAEs: Psychiatric disorders [9, 14]: 0 (0.0) n (%)
- TEAE: Diarrhoea [9, 14]: 9 (17.3) n (%)
- TEAE: GI disorders [9, 14]: 26 (50.0) n (%)
- TEAE: Nausea [9, 14]: 14 (26.9) n (%)
- TEAE: Vomiting [9, 14]: 8 (15.4) n (%)
- Any TEAE [9, 15]: 43 (82.7) n (%)
- Any TEAE leading to discontinuation [9, 15]: 7 (13.5) n (%)
- Injection-site reaction [9, 15]: 4 (7.7) n (%)
- SAEs: Any [9, 15]: 5 (9.6) n (%)
- SAEs: GI disorders [9, 15]: 1 (1.9) n (%)
- SAEs: Injury, poisoning and procedural complications [9, 15]: 1 (1.9) n (%)
- SAEs: Neoplasms: benign, malignant and unspecified [9, 15]: 1 (1.9) n (%)
- SAEs: Nervous system disorders [9, 15]: 1 (1.9) n (%)
- SAEs: Psychiatric disorders [9, 15]: 1 (1.9) n (%)
- TEAE: Diarrhoea [9, 15]: 8 (15.4) n (%)
- TEAE: GI disorders [9, 15]: 29 (55.8) n (%)
- TEAE: Nausea [9, 15]: 24 (46.2) n (%)
- TEAE: Vomiting [9, 15]: 13 (25.0) n (%)
- Any TEAE [9, 16]: 43 (81.1) n (%)
- Any TEAE leading to discontinuation [9, 16]: 8 (15.1) n (%)
- Injection-site reaction [9, 16]: 2 (3.8) n (%)
- SAEs: Any [9, 16]: 3 (5.7) n (%)
- SAEs: GI disorders [9, 16]: 0 (0.0) n (%)
- SAEs: Injury, poisoning and procedural complications [9, 16]: 1 (1.9) n (%)
- SAEs: Neoplasms: benign, malignant and unspecified [9, 16]: 1 (1.9) n (%)
- SAEs: Nervous system disorders [9, 16]: 1 (1.9) n (%)
- SAEs: Psychiatric disorders [9, 16]: 0 (0.0) n (%)
- TEAE: Diarrhoea [9, 16]: 11 (20.8) n (%)
- TEAE: GI disorders [9, 16]: 31 (58.5) n (%)
- TEAE: Nausea [9, 16]: 23 (43.4) n (%)
- TEAE: Vomiting [9, 16]: 17 (32.1) n (%)
- Hypoglycaemia TEAEs (blood glucose ≤3.9 mmol/L [≤70 mg/dL]) ([9]; any group): No hypoglycaemia TEAEs
- AEs of acute or chronic pancreatitis ([9]; during the study): No AEs of acute or chronic pancreatitis were reported
- Deaths ([9]; during the study): No deaths
- Any TEAE [9, 17]: 129 (82.2) n (%)
- Any TEAE leading to discontinuation [9, 17]: 21 (13.4) n (%)
- Injection-site reaction [9, 17]: 10 (6.4) n (%)
- SAEs: Any [9, 17]: 8 (5.1) n (%)
- SAEs: GI disorders [9, 17]: 1 (0.6) n (%)
- SAEs: Injury, poisoning and procedural complications [9, 17]: 2 (1.3) n (%)
- SAEs: Neoplasms: benign, malignant and unspecified [9, 17]: 2 (1.3) n (%)
- SAEs: Nervous system disorders [9, 17]: 2 (1.3) n (%)
- SAEs: Psychiatric disorders [9, 17]: 1 (0.6) n (%)
- TEAE: Diarrhoea [9, 17]: 28 (17.8) n (%)
- TEAE: GI disorders [9, 17]: 86 (54.8) n (%)
- TEAE: Nausea [9, 17]: 61 (38.9) n (%)
- TEAE: Vomiting [9, 17]: 38 (24.2) n (%)
